Experiments:
Conditions in all cases: stereoisomer not certain
UniProt Q8VGM2 = molecular target: T1, UniProt Q8VGM2
T1 sequence (whole entry): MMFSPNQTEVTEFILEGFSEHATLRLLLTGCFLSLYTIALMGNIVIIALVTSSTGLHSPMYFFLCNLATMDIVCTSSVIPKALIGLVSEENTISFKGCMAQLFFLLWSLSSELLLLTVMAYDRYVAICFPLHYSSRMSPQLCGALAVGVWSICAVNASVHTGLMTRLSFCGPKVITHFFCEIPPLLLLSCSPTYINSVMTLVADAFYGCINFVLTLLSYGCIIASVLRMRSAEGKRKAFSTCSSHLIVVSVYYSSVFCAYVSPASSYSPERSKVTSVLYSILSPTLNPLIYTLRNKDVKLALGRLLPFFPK
Method in brief: (§1)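 Each receptor–molecule pair is labelled responsive or non-responsive (inactive) according to whether the original authors judged the measured signal statistically different from baseline. The data were taken from the main text and supplementary material of published papers and checked for typos and inconsistencies. Assay methods differed by source, with transient luciferase assays in mammalian cell lines being common.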

UniProt Q8VGP6 = molecular target: T2, UniProt Q8VGP6
T2 sequence (whole entry): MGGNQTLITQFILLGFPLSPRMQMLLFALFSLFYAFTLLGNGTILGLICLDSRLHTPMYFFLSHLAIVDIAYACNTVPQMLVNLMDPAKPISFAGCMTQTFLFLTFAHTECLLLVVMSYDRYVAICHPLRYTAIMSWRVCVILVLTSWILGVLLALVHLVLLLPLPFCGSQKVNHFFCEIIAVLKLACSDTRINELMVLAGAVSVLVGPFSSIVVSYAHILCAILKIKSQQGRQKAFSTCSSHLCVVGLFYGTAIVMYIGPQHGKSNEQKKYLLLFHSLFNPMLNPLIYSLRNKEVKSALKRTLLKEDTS
Method in brief: as §1

UniProt Q8VGQ3 = molecular target: T3, UniProt Q8VGQ3
T3 sequence (whole entry): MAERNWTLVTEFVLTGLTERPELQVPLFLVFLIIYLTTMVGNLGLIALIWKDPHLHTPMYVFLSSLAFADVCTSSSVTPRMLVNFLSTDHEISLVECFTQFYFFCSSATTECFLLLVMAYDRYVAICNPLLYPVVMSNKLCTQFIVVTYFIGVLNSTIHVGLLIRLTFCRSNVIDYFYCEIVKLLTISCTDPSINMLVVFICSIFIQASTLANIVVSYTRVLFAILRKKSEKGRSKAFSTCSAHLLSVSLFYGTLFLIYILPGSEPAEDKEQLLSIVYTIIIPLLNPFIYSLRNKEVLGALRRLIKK
Method in brief: as §1

UniProt Q8VGT4 = molecular target: T4, UniProt Q8VGT4
T4 sequence (whole entry): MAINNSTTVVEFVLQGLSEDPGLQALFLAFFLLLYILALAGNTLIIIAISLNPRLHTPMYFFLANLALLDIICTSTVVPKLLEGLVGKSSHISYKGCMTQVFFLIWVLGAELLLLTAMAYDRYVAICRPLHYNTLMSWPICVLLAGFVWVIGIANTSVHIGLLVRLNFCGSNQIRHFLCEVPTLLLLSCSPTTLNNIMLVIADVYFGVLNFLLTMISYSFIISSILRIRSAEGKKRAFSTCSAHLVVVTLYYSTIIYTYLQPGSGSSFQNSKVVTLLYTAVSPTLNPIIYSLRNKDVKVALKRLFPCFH
Method in brief: as §1

UniProt Q8VGV1 = molecular target: T5, UniProt Q8VGV1
T5 sequence (whole entry): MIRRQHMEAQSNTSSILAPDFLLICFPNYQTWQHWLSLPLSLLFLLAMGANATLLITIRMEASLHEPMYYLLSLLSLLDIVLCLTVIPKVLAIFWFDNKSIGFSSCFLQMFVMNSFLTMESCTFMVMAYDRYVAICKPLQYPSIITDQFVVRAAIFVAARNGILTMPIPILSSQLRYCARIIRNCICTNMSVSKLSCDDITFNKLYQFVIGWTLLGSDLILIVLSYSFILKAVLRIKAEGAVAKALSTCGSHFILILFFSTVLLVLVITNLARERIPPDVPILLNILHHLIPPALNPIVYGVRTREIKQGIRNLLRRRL
Method in brief: as §1

UniProt Q8VGW5 = molecular target: T6, UniProt Q8VGW5
T6 sequence (whole entry): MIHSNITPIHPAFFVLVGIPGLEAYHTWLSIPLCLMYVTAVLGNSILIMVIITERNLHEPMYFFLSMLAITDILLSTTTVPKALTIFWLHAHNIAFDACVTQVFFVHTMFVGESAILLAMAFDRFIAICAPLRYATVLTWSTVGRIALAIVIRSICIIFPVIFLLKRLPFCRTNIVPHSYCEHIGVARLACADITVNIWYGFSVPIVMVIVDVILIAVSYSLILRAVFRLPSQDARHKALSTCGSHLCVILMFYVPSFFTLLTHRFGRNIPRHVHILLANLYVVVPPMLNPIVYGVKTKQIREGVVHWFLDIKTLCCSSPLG
Method in brief: as §1

UniProt Q8VGX5 = molecular target: T7, UniProt Q8VGX5
T7 sequence (whole entry): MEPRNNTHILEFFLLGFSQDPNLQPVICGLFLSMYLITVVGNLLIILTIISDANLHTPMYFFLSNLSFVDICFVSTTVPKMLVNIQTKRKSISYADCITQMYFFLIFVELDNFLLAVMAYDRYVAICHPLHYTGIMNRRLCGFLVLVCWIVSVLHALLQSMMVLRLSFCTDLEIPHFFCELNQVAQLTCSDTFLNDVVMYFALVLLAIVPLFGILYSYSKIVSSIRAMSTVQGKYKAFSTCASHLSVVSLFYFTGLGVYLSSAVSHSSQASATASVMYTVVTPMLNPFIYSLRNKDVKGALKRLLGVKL
Method in brief: as §1

UniProt Q8VGU3 = molecular target: T8, UniProt Q8VGU3
T8 sequence (whole entry): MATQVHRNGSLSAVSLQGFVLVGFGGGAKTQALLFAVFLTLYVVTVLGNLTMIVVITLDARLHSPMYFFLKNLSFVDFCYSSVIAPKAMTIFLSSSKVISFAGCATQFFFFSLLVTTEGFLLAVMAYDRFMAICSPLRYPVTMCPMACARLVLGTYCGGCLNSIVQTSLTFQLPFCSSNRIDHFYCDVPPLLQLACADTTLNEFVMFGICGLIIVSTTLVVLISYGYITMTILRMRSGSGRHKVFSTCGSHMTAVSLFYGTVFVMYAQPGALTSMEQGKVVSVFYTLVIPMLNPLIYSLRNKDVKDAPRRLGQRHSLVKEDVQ
Method in brief: as §1

UniProt Q8VGV7 = molecular target: T9, UniProt Q8VGV7
T9 sequence (whole entry): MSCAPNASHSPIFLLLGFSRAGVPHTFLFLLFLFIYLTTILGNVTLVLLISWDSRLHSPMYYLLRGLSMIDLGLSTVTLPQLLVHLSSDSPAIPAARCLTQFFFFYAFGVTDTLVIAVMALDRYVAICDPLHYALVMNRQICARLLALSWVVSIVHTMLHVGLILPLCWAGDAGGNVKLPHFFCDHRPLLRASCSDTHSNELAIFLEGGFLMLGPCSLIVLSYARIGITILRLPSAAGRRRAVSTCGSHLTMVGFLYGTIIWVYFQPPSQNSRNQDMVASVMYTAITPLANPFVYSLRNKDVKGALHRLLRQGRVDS
Method in brief: as §1

UniProt Q8VGX3 = molecular target: T10, UniProt Q8VGX3
T10 sequence (whole entry): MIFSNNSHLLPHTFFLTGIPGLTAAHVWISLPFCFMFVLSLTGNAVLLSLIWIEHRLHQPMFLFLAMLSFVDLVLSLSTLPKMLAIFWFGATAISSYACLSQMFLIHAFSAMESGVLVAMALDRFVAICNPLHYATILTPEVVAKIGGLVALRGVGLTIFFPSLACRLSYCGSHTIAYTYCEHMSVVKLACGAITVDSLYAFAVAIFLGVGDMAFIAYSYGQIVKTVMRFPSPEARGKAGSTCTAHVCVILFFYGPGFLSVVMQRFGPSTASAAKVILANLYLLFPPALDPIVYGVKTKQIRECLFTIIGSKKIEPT
Method in brief: as §1
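Also: active if original authors judged signal statistically different from baseline.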

SMILES	odorant receptor agonist call (UniProt Q8VGM2)	odorant receptor agonist call (UniProt Q8VGP6)	odorant receptor agonist call (UniProt Q8VGQ3)	odorant receptor agonist call (UniProt Q8VGT4)	odorant receptor agonist call (UniProt Q8VGV1)	odorant receptor agonist call (UniProt Q8VGW5)	odorant receptor agonist call (UniProt Q8VGX5)	odorant receptor agonist call (UniProt Q8VGU3)	odorant receptor agonist call (UniProt Q8VGV7)	odorant receptor agonist call (UniProt Q8VGX3)
CCCCCCCC(=O)[O-].[H+]	inactive	inactive	inactive	inactive	active	inactive	inactive			
OCCCCCCCCCO							inactive	inactive	inactive	inactive
CCCCC(=O)CC	inactive	inactive	inactive	inactive	inactive		inactive	inactive	inactive	inactive
COc1cnccn1							inactive	inactive	inactive	inactive
CC1CCC(C(C)C)C(=O)C1 (stereo unspecified)							inactive	inactive	inactive	inactive
CCCCCO	inactive	inactive	inactive	inactive	inactive		inactive			
CCCCCOC(=O)CCCCC	inactive	inactive	inactive	inactive	inactive		inactive	inactive	inactive	inactive
CCCCCCCCOC=O							inactive	inactive	inactive	inactive
CC1(C)CC(=O)CC(=O)C1							inactive	inactive	inactive	inactive
CCC(C(=O)O)c1ccccc1 (stereo unspecified)	inactive	inactive	inactive	inactive	inactive		inactive			
Cc1ccc(C(C)C)cc1							inactive	inactive	inactive	inactive
CC(CC=O)CCCC(C)(C)O (stereo unspecified)							inactive	inactive	inactive	inactive
COc1nccnc1C(C)C							inactive	inactive	inactive	inactive
O=C([O-])CCCCCCCC(=O)[O-].[H+].[H+]						inactive	inactive	inactive	inactive	inactive
CCCCCC=CCCC=O							inactive	inactive	inactive	inactive
COc1ccccc1							inactive	inactive	inactive	inactive
CC=C(C)C=O							inactive	inactive	inactive	inactive

From the M2OR odorant receptor database
